Source: PubChem (The Scripps Research Institute Molecular Screening Center)
ABHD4 inh: ABHD4 inhibitors, primary screen, biochemical, fluorescence polarization, mouse; purified mABHD4, FP-Rh probe fluorescence polarization; inhibition, % at 8.92 µM; 0.54% of 370,000 active;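 active means inhibition exceeding the mean over every tested compound plus 3 SD, cut at about 30% in these data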;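 further: 0% = plate median of compound wells and 100% = S159A mutant with DMSO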
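Test system: mABHD4 protein; Read-out basis: % inhibition; Incubation: 45 min + 60 min at 25 °C; Repeats: single replicate; Technique: fluorescence polarization with parallel and perpendicular emission, 525/598 nm; Compound: 8.92 µM, single dose; Benchmarks: full inhibition S159A mutant plus DMSO, zero as sample-well median.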
HTRA1 inhibitor: HTRA1 serine protease inhibitors, primary screen, biochemical, fluorescence polarization, HTS | Q92743 | recombinant HTRA1, FP-rhodamine activity-based probe | inhibition, % at 5.96 µM | 0.5% of 340,000 active; in the data active means inhibition above about 36%;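 further: 0% = enzyme with DMSO and 100% = wells lacking enzyme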
pPAFAH FP inh: pPAFAH enzyme inhibitors, primary screen, biochemical, fluorescence polarization, human; recombinant pPAFAH, FP-rhodamine probe fluorescence polarization; Platelet-activating factor acetylhydrolase (Homo sapiens), Q13093; inhibition, % at 3.39 µM; 1.5% of 330,000 active;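 active means inhibition above the mean inhibition across the screen plus 3 SD, cut at about 25% in these data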;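 further: inhibitors block binding of the rhodamine activity-based probe so polarization drops; 0% = enzyme with DMSO and 100% = wells lacking pPAFAH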
Target sequence (Q13093 whole entry, looked up): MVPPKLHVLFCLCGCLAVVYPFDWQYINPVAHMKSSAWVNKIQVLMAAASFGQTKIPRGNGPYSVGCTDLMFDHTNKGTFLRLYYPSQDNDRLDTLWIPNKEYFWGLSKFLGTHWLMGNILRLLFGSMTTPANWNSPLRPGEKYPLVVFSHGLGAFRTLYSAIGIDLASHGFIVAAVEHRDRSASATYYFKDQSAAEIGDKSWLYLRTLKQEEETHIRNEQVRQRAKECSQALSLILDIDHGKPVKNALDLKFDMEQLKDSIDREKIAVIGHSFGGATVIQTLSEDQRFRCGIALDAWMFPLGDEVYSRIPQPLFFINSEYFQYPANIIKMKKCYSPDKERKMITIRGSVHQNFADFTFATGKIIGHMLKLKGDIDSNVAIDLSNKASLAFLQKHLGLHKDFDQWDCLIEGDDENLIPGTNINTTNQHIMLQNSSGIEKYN
PAFAH1B2 inh: PAFAH1B2 enzyme inhibitors, primary screen, biochemical, fluorescence polarization, human. 1.2% of 340,000 active. AID 492953, 2010. recombinant PAFAH1B2, FP-rhodamine activity probe. inhibition, % at 3.39 µM. Platelet-activating factor acetylhydrolase IB subunit alpha2 (Homo sapiens), P68402;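 active means inhibition above the mean of all tested compounds plus 3 SD, cut at about 24% in these data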;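 further: 0% = enzyme with DMSO and 100% = wells lacking PAFAH1B2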
PAFAH2 FP inh: PAFAH2 enzyme inhibitors, primary screen, biochemical, fluorescence polarization, human; Platelet-activating factor acetylhydrolase 2, cytoplasmic (Homo sapiens), Q99487; recombinant PAFAH2, FP-rhodamine activity probe; inhibition, % at 3.39 µM; 0.99% of 340,000 active;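 active means inhibition above the mean over all tested compounds plus 3 SD, cut at about 30% in these data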;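 further: inhibitors block probe labeling of enzyme so polarization drops; 0% = enzyme with DMSO and 100% = wells lacking PAFAH2 protein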
PAFAH1B3 inh: PAFAH1B3 enzyme inhibitors, primary screen, biochemical, fluorescence polarization, human. Platelet-activating factor acetylhydrolase IB subunit alpha1 (Homo sapiens), Q15102. recombinant PAFAH1B3, FP-rhodamine probe. inhibition, % at 3.39 µM. 0.28% of 340,000 active;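 active means inhibition above the screen-wide average of all tested compounds plus 3 SD, cut at about 25% in these data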;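 further: 0% = enzyme with DMSO only and 100% = wells lacking PAFAH1B3 protein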
HTRA1 conf: HTRA1 protease inhibitors, retest, confirmation, biochemical, fluorescence polarization; shares compounds with HTRA1 inhibitor; recombinant HTRA1, FP-rhodamine activity-based probe; inhibition, % at 5.96 µM; 66% of 1,600 active; AID 540248, 2011;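 active means mean inhibition over three repeats above a set limit taken from the earlier primary screen, cut at about 37% in these data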;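 further: 0% = HTRA1 with DMSO and 100% = wells lacking HTRA1; inhibitors block probe binding so polarization drops and inhibition rises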
Starred values were filed as active, the others as inactive; · = no result given. Compounds with a hit are over-represented: about 2.8% of the library has one in this group of screens.

SMILES	ABHD4 inh	HTRA1 inhibitor	pPAFAH FP inh	PAFAH1B2 inh	PAFAH2 FP inh	PAFAH1B3 inh	HTRA1 conf
Nc1[nH]c(C(=O)c2ccccc2)c(-c2ccc(Br)cc2)c1C(=O)NCCCN1CCOCC1	2	·	·	·	·	·	·
O=c1cc(-c2ccccc2)oc2ccc3ccccc3c12	1	-9	·	·	·	·	·
CCOc1ccc(C(NC(=O)c2ccco2)c2ccc(OC)c(OC)c2)cc1 (stereo unspecified)	-2	-1	0	1	-3	5	·
O=[N+]([O-])c1cc(Cl)c2cccnc2c1O	10	43*	7	-5	5	8	52*
CN(C)c1cccc(-c2cnc(N3CCC(C(N)=O)CC3)s2)c1	26	·	·	·	·	·	·
COc1ccc(OC)c(/C=N/NC(=O)C(=O)N2CCCCCC2)c1	1	42*	5	0	-1	8	-2
Cc1cc(C)n(-c2ccc(C(=O)OCC(=O)NCc3ccc(Cl)cc3)cc2)n1	3	-2	23	1	26	-5	·
O=C1C=C(N2CCN(c3ccccn3)CC2)C(=O)c2c(O)ccc(O)c21	13	38*	·	3	16	16	49*
CCC(=O)NC(c1ccc(Cl)cc1Cl)c1ccc2cccnc2c1O (stereo unspecified)	19	74*	27*	0	6	14	73*
Fc1ccc(-c2n[nH]c(=S)n2N=Cc2cccc(OCc3ccccc3)c2)cc1	0	·	·	·	·	·	·
O=C(CSc1nc2ccccc2o1)NCC1CCCO1 (stereo unspecified)	-10	55*	2	24*	32*	21	13
Cn1c(N/N=C/c2c[nH]c3ccccc23)nc2ccccc21	22	46*	13	5	8	8	27
Cc1c2c(=O)n(-c3nc4ccccc4s3)nc-2cc(O)n1Cc1ccccc1	·	47*	·	6	27	8	57*
COc1cccc(C(=O)n2ccc3ccc(-c4ccc5ccn(C(=O)c6cccc(OC)c6)c5c4)cc32)c1	-2	·	·	·	·	·	·
Cn1nccc1C(=O)N/N=C/c1c(O)ccc2ccccc12	5	55*	23	15	9	11	54*
CCCCS(=O)(=O)N1C2=NC3=C(C(=O)N(CCOC)C3=O)C3N(C)c4ccccc4[C@]23C[C@H]1CO (stereo partly specified)	9	·	·	·	·	·	·
COC(=O)C1=C(C)N(C)C(=NCc2ccccc2C(F)(F)F)NC1c1cccc(F)c1 (stereo unspecified)	-4	·	·	·	·	·	·
COc1ccc(CNc2cccc3[nH]c(C(F)(F)F)nc23)cc1OC	-2	40*	4	8	6	12	12
CCCCC(=O)NC(c1ccc(Cl)cc1Cl)c1ccc2cccnc2c1O (stereo unspecified)	11	48*	·	-2	2	6	76*
O=c1cc2oc3cc(O)c(O)cc3c(-c3ccccc3O)c-2cc1O	·	60*	·	27*	42*	-62	127*
COc1ccccc1-c1nc2c3ccccc3nc(=S)n2[nH]1	-3	4	5	-2	-3	7	·
Cc1ccc(-c2nn(-c3ccccc3)cc2C(=O)N2CCOCC2)cc1	-1	36*	4	8	7	5	-5
O=C(CN1C(=O)NC(c2ccccc2)(c2ccccc2)C1=O)NCCc1ccc(F)cc1	-9	-15	3	4	-2	4	·
Oc1c(I)cc(Cl)c2cccnc12	27	54*	31*	11	-1	16	87*
Nc1c(C(=O)N/N=C/c2cccnc2)oc2nc(-c3ccco3)cc(-c3ccco3)c12	23	·	24	·	·	·	·
CC(C)C(=O)NC(c1ccc(Cl)cc1Cl)c1ccc2cccnc2c1O (stereo unspecified)	9	49*	26*	-1	-12	9	47*
